Laboratory results taken from ChEMBL document CHEMBL1146033, “Synthesis, calpain inhibitory activity, and cytotoxicity of P2-substituted proline and thiaproline peptidyl aldehydes and peptidyl alpha-ketoamides” (J Med Chem, 2006).
pKi: −log10 of the molar value.

How the values were obtained:
Cathepsin B = Cathepsin B (Homo sapiens, UniProt P07858); experiment: Inhibition of human liver cathepsin B
Procedure, shortened: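 Human liver cathepsin B (1 nM) in 50 mM NaOAc pH 6.0, 1 mM EDTA, 0.5 mM DTT, with Z-Arg-Arg-AMC at 50 or 250 µM and varying inhibitor in DMSO (2% total). Ki from Dixon plots of triplicate-averaged data, intersecting lines r ≥ 0.95; selectivity ratio = cathepsin B Ki / µ-calpain Ki.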

[1] = target: T1, Calpain-1 catalytic subunit (Sus scrofa, UniProt P35750); experiment: Inhibition of porcine erythrocyte mu calpain
T1 sequence (P35750 whole entry): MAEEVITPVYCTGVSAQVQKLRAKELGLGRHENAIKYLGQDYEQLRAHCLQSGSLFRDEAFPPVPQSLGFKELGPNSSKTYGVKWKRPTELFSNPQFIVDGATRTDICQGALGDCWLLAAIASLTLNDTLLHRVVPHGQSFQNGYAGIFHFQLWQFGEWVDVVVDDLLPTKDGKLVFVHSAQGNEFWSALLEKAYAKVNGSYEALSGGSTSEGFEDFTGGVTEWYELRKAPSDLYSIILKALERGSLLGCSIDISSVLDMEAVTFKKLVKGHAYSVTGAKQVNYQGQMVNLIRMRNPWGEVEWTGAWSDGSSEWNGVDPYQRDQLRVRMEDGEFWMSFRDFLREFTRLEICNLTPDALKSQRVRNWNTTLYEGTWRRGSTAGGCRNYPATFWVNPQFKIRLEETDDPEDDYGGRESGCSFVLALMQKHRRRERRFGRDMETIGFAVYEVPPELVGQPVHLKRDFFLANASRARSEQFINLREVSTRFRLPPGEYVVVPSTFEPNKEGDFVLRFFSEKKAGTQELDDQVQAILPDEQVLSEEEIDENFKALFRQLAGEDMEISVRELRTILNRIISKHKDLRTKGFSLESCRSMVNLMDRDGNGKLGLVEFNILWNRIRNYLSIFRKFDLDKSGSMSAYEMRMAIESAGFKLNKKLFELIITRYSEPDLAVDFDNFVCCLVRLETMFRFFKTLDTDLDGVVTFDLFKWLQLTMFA
Procedure, shortened: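 µ-Calpain (1 µg, porcine erythrocyte) in 50 mM Tris HCl pH 7.4, 50 mM NaCl, 10 mM DTT, 1 mM EDTA, 1 mM EGTA, 5 mM CaCl2, fluorogenic Suc-Leu-Tyr-AMC at 0.2 or 1.0 mM, varying inhibitor in DMSO (2% total). Ki from Dixon plots (1/v vs I) of triplicate-averaged data, intersecting lines r ≥ 0.95.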

[2] = Selectivity ratio, Ki for human cathepsin B/Ki for porcine mu calpain
Jurkat [3] = experiment: Antiproliferative activity against human Jurkat cell line by MTT assay; assay type: functional
Procedure, shortened: (§1)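 Cells seeded at 2000 to 15000 per well, exposed to drug at 1 to 100 µM for 96 h at 37 °C, 5% CO2; untreated wells as negative control. MTT (5 mg/mL) added for final 2-4 h, formazan dissolved in DMSO, absorbance at 595 nm. GI50 (50% reduction in living cells vs untreated) from nonlinear regression of % survival against concentration.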

DU-145 = experiment: Antiproliferative activity against human DU145 cell line by MTT assay; assay type: functional; procedure, shortened: as §1
Daudi = experiment: Antiproliferative activity against human Daudi cell line by MTT assay; assay type: functional; procedure, shortened: as §1
PC-3 = experiment: Antiproliferative activity against human PC3 cell line by MTT assay; assay type: functional; procedure, shortened: as §1
HeLa = experiment: Antiproliferative activity against human HeLa cell line by MTT assay; assay type: functional; procedure, shortened: as §1
Jurkat [4] = experiment: Inhibition of calpain-mediated production of spectrin breakdown products in Jurkat cells at 20 uM; assay type: functional, Homo sapiens; parameters: scale not given: the % may be the effect or the level left
Procedure, shortened: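 Jurkat cells washed in HEPES-buffered saline, preincubated 10 min with inhibitor at 20 µM, then ionomycin (20 µM final) and Ca2+ (5 mM final) added; 60 min at 37 °C. Lysates resolved by SDS-PAGE, immunoblotted for α-spectrin and β-actin, chemiluminescence. 145/150-kDa spectrin breakdown doublet quantified by densitometry, normalized to β-actin.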

Row | pKi (Cathepsin B) | pKi [1] | Selectivity ratio [2] | GI50 (Jurkat [3]) [µM] | GI50 (DU-145) [µM] | GI50 (Daudi) [µM] | GI50 (PC-3) [µM] | GI50 (HeLa) [µM] | Compound | Activity (Jurkat [4]) [%]
1 | 5.60 | 6.72 | 13 | – | – | – | – | – | O=CC(Cc1ccccc1)NC(=O)[C@H]1CCCN1S(=O)(=O)c1cccc2ccccc12 (mixture of isomers) | –
2 | 5.26 | 6.59 | 21.3 | – | – | – | – | – | O=CC(Cc1ccccc1)NC(=O)[C@H]1CCCN1S(=O)(=O)c1cccc([N+](=O)[O-])c1 (mixture of isomers) | –
3 | 5.83 | 6.50 | 4.72 | – | – | – | – | – | CCCCS(=O)(=O)N1CCC[C@@H]1C(=O)NC(C=O)Cc1ccccc1 (mixture of isomers) | –
4 | 5.38 | 7.48 | 131 | – | – | – | – | – | O=CC(Cc1ccccc1)NC(=O)[C@H]1CCCN1S(=O)(=O)c1ccc(I)cc1 (mixture of isomers) | –
5 | 5.59 | 6.35 | 5.7 | 23.8 | 30 | 22.4 | 14.6 | 31.4 | COc1ccc(S(=O)(=O)N2CCC[C@@H]2C(=O)NC(Cc2ccccc2)C(=O)C(=O)NCCc2ccccc2)cc1 (mixture of isomers) | –
6 | 4.92 | 7.09 | 151 | 17.6 | 45.2 | 16.7 | 40.1 | 48.9 | Cc1ccc(S(=O)(=O)N2CCC[C@@H]2C(=O)NC(C=O)Cc2ccccc2)cc1 (stereo not given in full) | –
7 | 5.43 | 7.70 | 188 | 33.8 | 42.4 | 32.5 | 49.3 | 40.4 | O=CC(Cc1ccccc1)NC(=O)[C@H]1CCCN1S(=O)(=O)c1ccc([N+](=O)[O-])cc1 (stereo not given in full) | 22.8
8 | 5.16 | 6.07 | 8.12 | 21.9 | 22.6 | 19.6 | 20.8 | 22.9 | Cc1ccc(S(=O)(=O)N2CCC[C@@H]2C(=O)NC(Cc2ccccc2)C(=O)C(=O)NCCc2ccccc2)cc1 (mixture of isomers) | –
9 | 5.46 | 6.08 | 1.19 | – | – | – | – | – | CC(C)S(=O)(=O)N1CCC[C@@H]1C(=O)NC(C=O)Cc1ccccc1 (mixture of isomers) | –
10 | 7.05 | 7.13 | 1.21 | – | – | – | – | – | O=CC(Cc1ccccc1)NC(=O)[C@H]1CSCN1S(=O)(=O)c1ccc(Br)cc1 (mixture of isomers) | –
11 | 6.92 | 7.15 | 1.7 | 3.21 | 6 | 2.17 | 5.17 | 4.37 | Cc1ccc(S(=O)(=O)N2CSC[C@@H]2C(=O)NC(C=O)Cc2ccccc2)cc1 (stereo not given in full) | 82.4
12 | 5.61 | 6.71 | 13 | – | – | – | – | – | O=CC(Cc1ccccc1)NC(=O)[C@H]1CCCN1S(=O)(=O)c1ccccc1 (mixture of isomers) | –
13 | 5.35 | 6.89 | 34.5 | – | – | – | – | – | O=CC(Cc1ccccc1)NC(=O)[C@H]1CCCN1S(=O)(=O)c1ccc(Br)cc1 (mixture of isomers) | –
14 | 5.83 | 7.43 | 40 | 25.4 | 63.2 | 35.3 | 19.7 | 38.5 | COc1ccc(S(=O)(=O)N2CCC[C@@H]2C(=O)NC(C=O)Cc2ccccc2)cc1 (mixture of isomers) | –
15 | 5.16 | 6.41 | 18.1 | 24.2 | 24.8 | 24.8 | 27.1 | 27.4 | O=CC(Cc1ccccc1)NC(=O)[C@H]1CCCN1S(=O)(=O)c1ccc(F)cc1 (mixture of isomers) | –
16 | 6.64 | 7.05 | 2.5 | – | – | – | – | – | O=CC(Cc1ccccc1)NC(=O)[C@H]1CSCN1S(=O)(=O)c1ccc(Cl)cc1 (mixture of isomers) | –
17 | 5.34 | 6.37 | 10.9 | – | – | – | – | – | O=CC(Cc1ccccc1)NC(=O)[C@H]1CCCN1S(=O)(=O)c1ccccc1[N+](=O)[O-] (mixture of isomers) | –
18 | 6.47 | 6.96 | 3.09 | 6.13 | 6.22 | 3.54 | 7.04 | 7.12 | O=CC(Cc1ccccc1)NC(=O)[C@H]1CSCN1S(=O)(=O)c1ccc(F)cc1 (mixture of isomers) | –
19 | 4.92 | 6.55 | 18.1 | 21.3 | 31.8 | 23.1 | 27.8 | 27.6 | O=C(NCCc1ccccc1)C(=O)C(Cc1ccccc1)NC(=O)[C@H]1CCCN1S(=O)(=O)c1ccc([N+](=O)[O-])cc1 (mixture of isomers) | –
20 | 5.27 | 6.85 | 38.2 | – | – | – | – | – | O=CC(Cc1ccccc1)NC(=O)[C@H]1CCCN1S(=O)(=O)c1ccc(Cl)cc1 (mixture of isomers) | –
21 | 6.96 | 7.38 | 2.61 | 5.97 | 6.29 | 4.48 | 6.38 | 5.42 | O=CC(Cc1ccccc1)NC(=O)[C@H]1CSCN1S(=O)(=O)c1ccc(I)cc1 (mixture of isomers) | –
